Laboratory results taken from ChEMBL document CHEMBL3822395, “2-Aryl-3-(2-morpholinoethyl)thiazolidin-4-ones: Synthesis, anti-inflammatory in vivo, cytotoxicity in vitro and molecular docking studies” (Eur J Med Chem, 2016).
The source made the active and inactive calls. No cut-off for these calls is given here.

How the values were obtained:
[1] = tested on: Mus musculus; assay: Antiinflammatory activity in BALB/c mouse assessed as inhibition of croton oil-induced ear edema at 33 mg/kg administered topically on ear measured at 6 hrs; assay type: functional; settings: topical
Outline: (§1)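 Male BALB/c mice (25-35 g, mean 30 g), 3 per group. Ear edema induced with croton oil 2 μg/ear in acetone. Compounds were dosed at 33, 100, 166 and 333 mg/Kg, with indomethacin 33 mg/Kg as positive control. At 6 h a 6 mm ear punch was weighed and compared with untreated ears (edema index). Inhibition % = 100 × (1 − Vt/Vc) versus the control group.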

[2] = tested on: Mus musculus; assay: Antiinflammatory activity in BALB/c mouse ear assessed as inhibition of croton oil-induced ear swelling up to 333 mg/kg administered topically on ear measured at 6 hrs relative to control; assay type: functional, organism-based
Outline: (§2)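 Male BALB/c mice, 3 per group, dosed at 33–333 mg/Kg. Ears were checked at 6 h for heat, redness and swelling against a croton oil-induced control (2 μg/ear in acetone).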

[3] = tested on: Mus musculus; assay: Antiinflammatory activity in BALB/c mouse ear assessed as inhibition of croton oil-induced ear redness up to 333 mg/kg administered topically on ear measured at 6 hrs relative to control; assay type: functional, organism-based; outline: as §2
[4] = tested on: Mus musculus; assay: Antiinflammatory activity in BALB/c mouse ear assessed as inhibition of croton oil-induced heat in ear up to 333 mg/kg administered topically on ear measured at 6 hrs relative to control; assay type: functional, organism-based; outline: as §2
[5] = tested on: Mus musculus; assay: Antiinflammatory activity in BALB/c mouse assessed as inhibition of croton oil-induced ear edema at 166 mg/kg administered topically on ear measured at 6 hrs; assay type: functional; settings: topical; outline: as §1
[6] = Cytotoxicity against African green monkey Vero cells assessed as cell viability at 62.5 ug/ml by MTT assay; assay type: cell-based; settings: chlorocebus sabaeus, read-out: Activity
Outline: (§3)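 Vero cells were seeded at 2×10^6 cells mL⁻¹ in E-MEM with 10% FBS and antibiotics, then left to attach for 24 h and 48 h before treatment. Dilutions were 62.5–1000 µg/mL in E-MEM. After a PBS wash, cells got MTT 1 mg/mL for 4 h at 37 °C in the dark. Formazan was dissolved in DMSO and read at 540 nm. Viability % = AT/AC × 100. Three independent experiments.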

[7] = Cytotoxicity against African green monkey Vero cells assessed as cell viability at 125 ug/ml by MTT assay; assay type: cell-based; settings: chlorocebus sabaeus, read-out: Activity; outline: as §3
[8] = Cytotoxicity against African green monkey Vero cells assessed as cell viability at 250 ug/ml by MTT assay; assay type: cell-based; settings: chlorocebus sabaeus, read-out: Activity; outline: as §3
[9] = Cytotoxicity against African green monkey Vero cells assessed as cell viability at 500 ug/ml by MTT assay; assay type: cell-based; settings: chlorocebus sabaeus, read-out: Activity; outline: as §3
[10] = Cytotoxicity against African green monkey Vero cells assessed as cell viability at 1000 ug/ml by MTT assay; assay type: cell-based; settings: chlorocebus sabaeus, read-out: Activity; outline: as §3

| SMILES | inhibition in vivo at 33 mg/kg [1] [%] | inhibition [2] | inhibition [3] | inhibition [4] | inhibition in vivo at 166 mg/kg [5] [%] | viability at 62.5 ug/ml [6] [%] | viability at 125 ug/ml [7] [%] | viability at 250 ug/ml [8] [%] | viability at 500 ug/ml [9] [%] | viability at 1000 ug/ml [10] [%] |
| --- | --- | --- | --- | --- | --- | --- | --- | --- | --- | --- |
| COc1ccc2c(c1)c(CC(=O)O)c(C)n2C(=O)c1ccc(Cl)cc1 [INDOMETHACIN] | 58 |  |  |  |  |  |  |  |  |  |
| O=C1CSC(c2ccc(Cl)cc2)N1CCN1CCOCC1 (centres undefined) |  | Active | Active | Active | 44 | 87 | 87 | 87 | 76 | 74 |
| COc1ccc(C2SCC(=O)N2CCN2CCOCC2)cc1 (centres undefined) |  | Active | Active | Active | 54 | 100 | 100 | 100 | 90 | 89 |
| O=C1CSC(c2cccc([N+](=O)[O-])c2)N1CCN1CCOCC1 (centres undefined) |  | Active | Active | Active | 48 | 100 | 100 | 100 | 92 | 92 |
| O=C1CSC(c2ccc(F)cc2)N1CCN1CCOCC1 (centres undefined) |  | Active | Active | Active | 39 | 100 | 100 | 100 | 91 | 89 |
| Cc1ccc(C2SCC(=O)N2CCN2CCOCC2)cc1 (centres undefined) |  | Active | Active | Active | 42 | 87 | 87 | 80 | 76 | 73 |
| O=C1CSC(c2ccccc2[N+](=O)[O-])N1CCN1CCOCC1 (centres undefined) |  | Active | Active | Active | 50 | 98 | 98 | 98 | 91 | 83 |
| O=C1CSC(c2ccc(O)cc2)N1CCN1CCOCC1 (centres undefined) |  | Active | Active | Active | 45 | 83 | 83 | 83 | 79 | 73 |
